Experimental data published in ChEMBL document CHEMBL5724801, “EUbOPEN Chemogenomics Library - Multiplex” (2024).
Values joined by “and” are separate entries in the source; they are usually repeats but may differ in a detail not shown here. Equal values may be shown once.

Tested on: Fibroblast
Test: Multiplex assay against human fibroblast
Type: toxicity, cell-based
Procedure, shortened: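 With compound added, live cells were imaged on a CQ1 microscope at 37°C and 5% CO2; staining with Hoechst33342, BioTracker Green Microtubule Cytoskeleton Dye, MitoTracker Red and Annexin V Alexa Fluor 680 had been done at seeding. The CellPathfinder machine-learning gating scheme split cells into Hoechst high-intensity objects or normal cells, normal cells into healthy, pyknosed or fragmented nuclei, and pyknosed cells into mitotic or apoptotic. The tubulin, mitochondrial-mass and membrane-permeability phenotypes are per cents of healthy-nucleus cells.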

[1] = 12 h, 1 µM, compound concentration 1 uM
[2] = 12 h, 10 µM, compound concentration 10 uM
[3] = 24 h, 1 µM, compound concentration 1 uM
[4] = 24 h, 10 µM, compound concentration 10 uM
[5] = 48 h, 1 µM, compound concentration 1 uM
[6] = 48 h, 10 µM, compound concentration 10 uM

Cc1sc2c(c1C)C(c1ccc(Cl)cc1)=N[C@H](CC(=O)OC(C)(C)C)c1nnc(C)n1-2
Population Apoptotic (%) [1]: 43% and 33% | Population Fragmented Nuclei (%) [1]: 15% and 26% | Population Healthy Nuclei (%) [1]: 62% and 51% | Population Hoechst High Intensity Objects (%) [1]: 2% and 5% | Population Membrane Permeable-Phenotype (%) [1]: 0% and 15% | Population Mitochondria Different-Phenotype (%) [1]: 5% and 10% | Population Mitotic Cells (%) [1]: 56% and 66% | Population Normal (%) [1]: 97% and 94% | Population Pyknosed Nuclei (%) [1]: 22% | Population Tubulin-Different-Phenotype (%) [1]: 30% and 46% | Total Cell Count [1]: 180 and 159 | Population Apoptotic (%) [2]: 43% and 51% | Population Fragmented Nuclei (%) [2]: 19% and 30% | Population Healthy Nuclei (%) [2]: 55% and 39% | Population Hoechst High Intensity Objects (%) [2]: 7% and 5% | Population Membrane Permeable-Phenotype (%) [2]: 0% and 4% | Population Mitochondria Different-Phenotype (%) [2]: 15% and 20% | Population Mitotic Cells (%) [2]: 56% and 48% | Population Normal (%) [2]: 92% and 94% | Population Pyknosed Nuclei (%) [2]: 25% and 29% | Population Tubulin-Different-Phenotype (%) [2]: 90% and 95% | Total Cell Count [2]: 128 and 169 | Population Apoptotic (%) [3]: 82% and 46% | Population Fragmented Nuclei (%) [3]: 17% and 29% | Population Healthy Nuclei (%) [3]: 60% and 50% | Population Hoechst High Intensity Objects (%) [3]: 2% and 6% | Population Membrane Permeable-Phenotype (%) [3]: 0% and 11% | Population Mitochondria Different-Phenotype (%) [3]: 2% and 5% | Population Normal (%) [3]: 97% and 93% | Population Pyknosed Nuclei (%) [3]: 21% and 20% | Population Tubulin-Different-Phenotype (%) [3]: 29% and 51% | Total Cell Count [3]: 186 and 149 | Population Apoptotic (%) [4]: 75% and 51% | Population Fragmented Nuclei (%) [4]: 16% and 26% | Population Healthy Nuclei (%) [4]: 69% and 45% | Population Hoechst High Intensity Objects (%) [4]: 8% and 4% | Population Membrane Permeable-Phenotype (%) [4]: 2% and 4% | Population Mitochondria Different-Phenotype (%) [4]: 19% and 26% | Population Mitotic Cells (%) [4]: 25% and 48% | Population Normal (%) [4]: 91% and 95% | Population Pyknosed Nuclei (%) [4]: 14% and 27% | Population Tubulin-Different-Phenotype (%) [4]: 76% and 87% | Total Cell Count [4]: 123 and 165 | Population Apoptotic (%) [5]: 63% and 53% | Population Fragmented Nuclei (%) [5]: 19% and 29% | Population Healthy Nuclei (%) [5]: 66% and 49% | Population Hoechst High Intensity Objects (%) [5]: 5% | Population Membrane Permeable-Phenotype (%) [5]: 0% and 12% | Population Mitochondria Different-Phenotype (%) [5]: 2% and 10% | Population Mitotic Cells (%) [5]: 36% and 46% | Population Normal (%) [5]: 94% and 95% | Population Pyknosed Nuclei (%) [5]: 13% and 21% | Population Tubulin-Different-Phenotype (%) [5]: 28% and 69% | Total Cell Count [5]: 170 and 140 | Population Apoptotic (%) [6]: 50% and 63% | Population Fragmented Nuclei (%) [6]: 21% and 35% | Population Healthy Nuclei (%) [6]: 66% and 51% | Population Hoechst High Intensity Objects (%) [6]: 1% | Population Membrane Permeable-Phenotype (%) [6]: 1% and 4% | Population Mitochondria Different-Phenotype (%) [6]: 13% and 9% | Population Mitotic Cells (%) [6]: 50% and 36% | Population Normal (%) [6]: 98% | Population Pyknosed Nuclei (%) [6]: 12% and 13% | Population Tubulin-Different-Phenotype (%) [6]: 70% and 88% | Total Cell Count [6]: 134 and 170

O=C1c2c(Br)c(Br)c(Br)c(Br)c2C(=O)N1c1ncc[nH]1
Population Apoptotic (%) [1]: 13.21% and 28% | Population Fragmented Nuclei (%) [1]: 9.34% and 7.04% | Population Healthy Nuclei (%) [1]: 61.54% and 81.22% | Population Hoechst High Intensity Objects (%) [1]: 0% | Population Membrane Permeable-Phenotype (%) [1]: 4.46% and 1.16% | Population Mitochondria Different-Phenotype (%) [1]: 9.82% and 9.25% | Population Mitotic Cells (%) [1]: 86.79% and 72% | Population Normal (%) [1]: 100% | Population Pyknosed Nuclei (%) [1]: 29.12% and 11.74% | Population Tubulin-Different-Phenotype (%) [1]: 16.96% and 14.45% | Total Cell Count [1]: 182 and 213 | Population Apoptotic (%) [2]: 10.81% and 15.56% | Population Fragmented Nuclei (%) [2]: 9.5% and 3.32% | Population Healthy Nuclei (%) [2]: 69.83% and 75.36% | Population Hoechst High Intensity Objects (%) [2]: 0% | Population Membrane Permeable-Phenotype (%) [2]: 6.4% and 1.89% | Population Mitotic Cells (%) [2]: 89.19% and 84.44% | Population Normal (%) [2]: 100% | Population Pyknosed Nuclei (%) [2]: 20.67% and 21.33% | Population Tubulin-Different-Phenotype (%) [2]: 10.4% and 27.67% | Total Cell Count [2]: 179 and 211 | Population Fragmented Nuclei (%) [3]: 11.34% and 5.44% | Population Healthy Nuclei (%) [3]: 70.62% and 82.01% | Population Hoechst High Intensity Objects (%) [3]: 0% | Population Membrane Permeable-Phenotype (%) [3]: 5.84% and 4.08% | Population Mitochondria Different-Phenotype (%) [3]: 7.3% and 2.55% | Population Mitotic Cells (%) [3]: 91.43% and 60% | Population Normal (%) [3]: 100% | Population Pyknosed Nuclei (%) [3]: 18.04% and 12.55% | Population Tubulin-Different-Phenotype (%) [3]: 16.06% and 11.73% | Total Cell Count [3]: 194 and 239 | Population Apoptotic (%) [4]: 11.11% and 20% | Population Fragmented Nuclei (%) [4]: 13.13% and 3.29% | Population Healthy Nuclei (%) [4]: 73.23% and 84.98% | Population Hoechst High Intensity Objects (%) [4]: 0% | Population Membrane Permeable-Phenotype (%) [4]: 3.45% and 5.52% | Population Mitochondria Different-Phenotype (%) [4]: 4.14% and 7.18% | Population Mitotic Cells (%) [4]: 88.89% and 80% | Population Normal (%) [4]: 100% | Population Pyknosed Nuclei (%) [4]: 13.64% and 11.74% | Population Tubulin-Different-Phenotype (%) [4]: 11.72% and 23.2% | Total Cell Count [4]: 198 and 213 | Population Fragmented Nuclei (%) [5]: 10% and 10.04% | Population Healthy Nuclei (%) [5]: 84.21% and 84.56% | Population Hoechst High Intensity Objects (%) [5]: 0% | Population Membrane Permeable-Phenotype (%) [5]: 0.62% and 1.83% | Population Mitotic Cells (%) [5]: 63.64% and 92.86% | Population Normal (%) [5]: 100% | Population Pyknosed Nuclei (%) [5]: 5.79% and 5.41% | Population Tubulin-Different-Phenotype (%) [5]: 6.88% and 17.81% | Total Cell Count [5]: 190 and 259 | Population Fragmented Nuclei (%) [6]: 12.8% and 3.12% | Population Healthy Nuclei (%) [6]: 85.31% and 89.29% | Population Hoechst High Intensity Objects (%) [6]: 0% | Population Membrane Permeable-Phenotype (%) [6]: 1.11% and 2% | Population Normal (%) [6]: 100% | Population Pyknosed Nuclei (%) [6]: 1.9% and 7.59% | Total Cell Count [6]: 211 and 224
